# Measurements reported in ChEMBL document CHEMBL4622914, “Development of a bioavailable boron-containing PI-103 Bioisostere, PI-103BE” (Bioorg Med Chem Lett, 2020).
# Assays:
# [1] = test system: A549; test: Antiproliferative activity against human A549 cells assessed as reduction in cell viability incubated for 4 days by coulter counter method; type: functional, cell-based
# Procedure, shortened: (§1)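 Cancer cells were seeded at 50,000 per well in DMEM with 5% FBS. They were exposed to six compound doses for 4 days, with DMSO as vehicle control and a reference inhibitor as positive control. Cells were counted by Coulter counter. Survival ratio is treated cell number over vehicle cell number. IC50 was taken from dose–response curves. Triplicate experiments.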
# [2] = test system: MDA-MB-231; test: Antiproliferative activity against human MDA-MB-231 cells assessed as reduction in cell viability incubated for 4 days by coulter counter method; type: functional, cell-based; procedure, shortened: as §1
# [3] = test system: HeLa; test: Antiproliferative activity against human HeLa cells assessed as reduction in cell viability incubated for 4 days by coulter counter method; type: functional, cell-based; procedure, shortened: as §1
# [4] = test system: CWR22R; test: Antiproliferative activity against human 22Rv1 cells assessed as reduction in cell viability incubated for 4 days by coulter counter method; type: functional, cell-based; procedure, shortened: as §1
# [5] = Stability of compound in cell culture medium assessed as compound hydrolysis measured after 0.5 hrs; type: physicochemical
# [6] = Stability of compound in cell culture medium assessed as compound hydrolysis measured after 1 hr; type: physicochemical
# [7] = Stability of compound in cell culture medium assessed as compound hydrolysis measured after 3 hrs; type: physicochemical
# [8] = Stability of compound in cell culture medium assessed as compound hydrolysis measured after 8 hrs; type: physicochemical
# [9] = Stability of compound in cell culture medium assessed as compound hydrolysis measured after 24 hrs; type: physicochemical
# [10] = test system: PC-3; test: Antiproliferative activity against human PC3 cells assessed as reduction in cell viability incubated for 4 days by coulter counter method; type: functional, cell-based; details: PC-3, 96 h
# Procedure, shortened: (§2)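 Cells seeded at 50,000 per well in DMEM with 5% FBS, exposed to six concentrations of compound for 4 days; DMSO as vehicle control. Cell numbers counted on a Coulter counter; survival ratio = treated/vehicle cell count. IC50 taken from dose-response curves. Triplicate experiments, mean ± SD.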
# [11] = test system: SK-OV-3; test: Antiproliferative activity against human SKOV3 cells assessed as reduction in cell viability incubated for 4 days by coulter counter method; type: functional, cell-based; details: SK-OV-3, 96 h; procedure, shortened: as §2
# [12] = Drug concentration in ovariectomized nu/nu mouse plasma at 10 mg/kg, ip measured after 0.5 hrs by UHPLC-MS analysis; type: ADME, organism-based; details: female
# [13] = Drug concentration in ovariectomized nu/nu mouse plasma at 10 mg/kg, ip measured after 1 hr by UHPLC-MS analysis; type: ADME, organism-based; details: female
# [14] = Drug concentration in ovariectomized nu/nu mouse plasma at 10 mg/kg, ip measured after 3 hrs by UHPLC-MS analysis; type: ADME, organism-based; details: female
# [15] = Drug concentration in ovariectomized nu/nu mouse plasma at 10 mg/kg, ip measured after 8 hrs by UHPLC-MS analysis; type: ADME, organism-based; details: female
# [16] = Cmax in ovariectomized nu/nu mouse at 10 mg/kg, ip measured upto 24 hrs by UHPLC-MS analysis; type: ADME, organism-based; set-up: dose 10 mg/kg, route intraperitoneal; details: female, in vivo
# [17] = Tmax in ovariectomized nu/nu mouse at 10 mg/kg, ip measured upto 24 hrs by UHPLC-MS analysis; type: ADME, organism-based; details: female, in vivo
# [18] = Half life in ovariectomized nu/nu mouse at 10 mg/kg, ip measured upto 24 hrs by UHPLC-MS analysis; type: ADME, organism-based; details: female, in vivo
# Procedure, shortened: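 Female ovariectomized Nu/Nu mice, 4–6 weeks old, received a single 10 mg/kg i.p. dose as an ethanol solution. Blood was drawn from the orbital sinus at 0.5, 1, 3, 8 and 24 h, one sampling per group, into EDTA. Plasma was spun at 4 °C and stored at −80 °C. Parent and metabolites were quantified by C18 UHPLC–TSQ Vantage MS/MS.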
# [19] = AUC in ovariectomized nu/nu mouse at 10 mg/kg, ip measured upto 24 hrs by UHPLC-MS analysis; type: ADME, organism-based; set-up: dose 10 mg/kg, time < 24 hr, route intraperitoneal; details: female, in vivo
smiles,measurement,setting,value
OB(O)c1cccc(-c2nc(N3CCOCC3)c3oc4ncccc4c3n2)c1,Activity,[1],Dose-dependent effect
same,Activity,[2],Dose-dependent effect
same,Activity,[3],Dose-dependent effect
same,Activity,[4],Dose-dependent effect
same,Drug degradation,[5],2.39 µM
same,Drug degradation,[6],3.08 µM
same,Drug degradation,[7],3.52 µM
same,Drug degradation,[8],3.55 µM
same,Drug degradation,[9],3.53 µM
Oc1cccc(-c2nc(N3CCOCC3)c3oc4ncccc4c3n2)c1 [PI-103],IC50,"[1]; A549, 96 h",180 nM
same,IC50,"[2]; MDA-MB-231, 96 h",140 nM
same,IC50,[3]; 96 h,160 nM
same,IC50,"[4]; 22Rv1, 96 h",100 nM
same,IC50,[10],170 nM
same,IC50,[11],110 nM
same,Drug degradation,[5],0.05 µM
same,Drug degradation,[6],0.08 µM
same,Drug degradation,[7],0.12 µM
same,Drug degradation,[8],0.12 µM
same,Drug degradation,[9],0.14 µM
same,concentration at 0.5 h,[12],0.1 ng/mL
same,concentration at 1 h,[13],1.4 ng/mL
same,concentration at 3 h,[14],1 ng/mL
same,concentration at 8 h,[15],0.3 ng/mL
same,Cmax,[16],1.4 ng/mL
same,Tmax,[17],1 h
same,half-life,[18],2 h
same,AUC at 24 h,[19],9.7 ng·h/mL
